Experimental data reported in paper PMC7950731 (Cell reports, 2019).

Experiments:
Assay in all cases: TR-FRET of indisulam-induced ternary complex
Assay type in all cases: binding
RBM39 = RBM39 (Homo sapiens, UniProt Q14498+Q66K64)
Method in brief: (§1)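 Purified His-DCAF15–DDB1–DDA1 (SF9 co-expression) and RBM39 aa 250–330-3xFLAG (E. coli, His tag TEV-cleaved), each 0.1 μM final, with 1 nM Eu-anti-6xHis donor and 5 ng/μL anti-FLAG-XL665 acceptor. Test compound titrated, 5 min at room temperature. Excitation 360 nm; 665/620 nm ratio. Run in triplicate; EC50 from four-parameter fit.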

RBM23 = RBM23 (Homo sapiens, UniProt Q66K64+Q86U06)
DCAF15 = DCAF15 (Homo sapiens, UniProt Q14498+Q66K64)
Method in brief: as §1

NS(=O)(=O)c1ccc(S(=O)(=O)Nc2cccc3c(Cl)c[nH]c23)cc1 [indisulam]
EC50 (RBM39): 2.27 µM | EC50 (RBM23): 2.58 µM | EC50 (DCAF15): 2.27 µM
